Compound activity (PubChem BioAssay)
NCF1 inh: p47phox/p22phox peptide binding inhibitors, primary screen, biochemical, uHTS, NADPH oxidase regulatory subunit; Neutrophil cytosol factor 1 (Homo sapiens), P14598; fluorescence polarization, 2 h; inhibition, % at 24.7 µM; hit rate 0.53% among 220,000;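 active means inhibition above about 30%, limit read from the data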;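 further: 0% = p47phox with labelled peptide and 100% = labelled peptide alone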
Target sequence (P14598 whole entry, looked up): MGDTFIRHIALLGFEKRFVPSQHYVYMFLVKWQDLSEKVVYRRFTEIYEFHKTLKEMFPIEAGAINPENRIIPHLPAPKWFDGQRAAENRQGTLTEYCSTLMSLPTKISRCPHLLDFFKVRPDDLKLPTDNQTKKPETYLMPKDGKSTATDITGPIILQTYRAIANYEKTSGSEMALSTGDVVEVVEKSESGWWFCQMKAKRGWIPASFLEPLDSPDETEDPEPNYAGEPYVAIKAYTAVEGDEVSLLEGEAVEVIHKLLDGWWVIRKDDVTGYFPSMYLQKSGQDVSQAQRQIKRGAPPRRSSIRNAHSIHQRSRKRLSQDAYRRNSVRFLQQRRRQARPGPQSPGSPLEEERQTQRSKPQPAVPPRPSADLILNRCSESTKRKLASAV
Avidin fluor: green autofluorescence of compounds with avidin beads – biophysical, 488/530 nm, flow cytometry, artefact control, profiling panel. AID 1775, 2009. compound fluorescence 488/530 nm; active compounds read high. hit rate 0.38% among 220,000. fluorescence (KMESF) at 10 µM; in the data active means fluorescence above about 47
GSH bead fluor: compound fluorescence on glutathione beads, profiling panel, artefact control, biophysical, 488/530 nm, flow cytometry; GSH beads flow cytometry, compound fluorescence 488/530 nm; active compounds read high; fluorescence (KMESF) at 10 µM; hit rate 0.25% among 190,000; AID 1776, 2009; in the data active means fluorescence above about 89;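 further: glutathione beads carrying GST-tagged Bcl family fusion proteins plus one bare bead set; values are compound well signal with DMSO vehicle wells as background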
Diaph act CS: compounds boosting diaphorase resazurin reduction – biochemical, uHTS, resorufin fluorescence, counter-screen for diaphorase-coupled primary assays, primary screen. Diaphorase/resazurin coupled assay, 16 min; active compounds read high; 1 = vehicle wells, 0 = NADH-free wells. activation factor at 20 µM. hit rate 0.005% among 190,000;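 active means diaphorase activity raised at least twofold by the compound at 20 µM; inactive means activation factor below 2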
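Assay system: Purified diaphorase enzyme from Clostridium kluyveri | Amount: Enzyme 0.07 U/mL final | Dosing: Compound 20 µM once, DMSO 1% | Timing: 16 min reaction at room temperature | Detection: Fluorescence, excitation 544 nm and emission 590 nm | Evaluation: Higher resorufin formation from activation or reduction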
PMI act: activators of human PMI, primary screen, biochemical, fluorescence intensity, near-Km mannose 6-phosphate. Mannose-6-phosphate isomerase (Homo sapiens), P34949. purified human PMI, coupled resazurin fluorescence, 20 min; active compounds read high; 1 = vehicle control, 0 substrate-free wells. activation factor at 20 µM. hit rate 0.005% among 190,000. AID 1214, 2008;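 active means activation factor of 2 or more at 20 µM, relative to plate controls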
PMI act satM6P: human PMI activators, high substrate, primary screen, biochemical, fluorescence intensity, near-saturating mannose 6-phosphate; activation factor at 20 µM; coupled PMI enzyme assay, resazurin fluorescence, 20 min; active compounds read high; 1 = untreated enzyme, 0 = substrate-free blank; Mannose-6-phosphate isomerase (Homo sapiens), P34949; hit rate 0.34% among 190,000;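 active means activation factor of 2 or more at 20 µM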
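Test system – human PMI in coupled enzyme assay · Timing – 20 min incubation at room temperature · Detection – Diaphorase-driven resazurin-to-resorufin fluorescence, excitation 544, emission 590 nm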
Starred values were filed as active, the others as inactive; / = no result shown; ! = a repeat was not active. Compounds with a hit are over-represented: about 1.4% of the library has one in this group of screens.

SMILES	NCF1 inh	Avidin fluor	GSH bead fluor	Diaph act CS	PMI act	PMI act satM6P
C=C(C)c1cccc(C(C)(C)NC(=O)N(C)C2CCN(C)CC2)c1	109.7*	12	14	0.9	1	1
CNC[C@H](O)c1ccc(O)c(O)c1	51.1*	8	20	0.4	0.4	0.4
CCSc1ccc2nnc(-c3cccc(F)c3)n2n1	2.8	10	10	0.7	1	2*
Cc1ccc(N(C(=O)c2csnn2)C(C(=O)NC(C)(C)C)c2cccnc2)cc1C (centres undefined)	1.3	11	13	1.2	1	1
C=C1c2cc(C)ccc2NC(=O)N1c1ccccc1	-7.2	6	25	1	1.8	2.9*
CC(C)=CC(=O)OCC(=O)Nc1ccccc1Cl	-1.7	7	266*	0.9	1	1
O=C(CC1Sc2ccccc2NC1=O)Nc1ccccc1[N+](=O)[O-] (centres undefined)	3.8	8	13	0.9	1	1
O=C(Cn1cnc2ccccc21)OCC(=O)N1CCCc2ccccc21	-9.8	7	253*	0.9	0.9	0.9
COc1cc(NC(=S)NC(=O)c2ccc(C(C)(C)C)cc2)ccc1NC(=O)c1cccs1	-37.3	7	20	0.8	0.9	0.9
c1ccc2c3c([nH]c2c1)-c1[nH]ncc1CC3	3.5	7	265*	0.4	0.5	0.6
CC(C)N(Cc1cnn(C)c1)Cc1nc(Cc2ccccc2Cl)no1	2.4	9	55	0.9	0.9	1
Cc1ccc(-c2nn(CCC(=O)NCC3CCCO3)c(=O)c3ccccc23)cc1 (centres undefined)	-2.8	12	24	0.9	0.9	0.9
Cc1ccc(N=C(NOCc2ccc(Cl)cc2Cl)c2nonc2N)c(C)c1	-6.5	11	23	0.8	0.9	0.9
CCc1ccc2nc3n[nH]c(N)c3cc2c1	-2.4	36	12	0.9	1	1
N=C1S/C(=C\c2cccc3ccccc23)C(=O)N1c1ccc(F)cc1	-24.4	10	8	1	0.9	1
CC(C)n1cc(/C=N/NC(=O)COc2cccc3cccnc23)c2ccccc21	45.5*	16	11	0.8	0.9	1.1
COc1ccc(NC(=S)N(CCCN2CCC(C)CC2)Cc2cccs2)cc1Cl	-5.5	5	8	1	1.1	1.1
CCOC(=O)C(NCc1ccc(F)cc1)(NC(=O)c1ccccc1)C(F)(F)F (centres undefined)	2.7	8	26	1.1	1.1	1.1
COc1cc(OC)c2c(-c3ccccc3)cc(=O)oc2c1C(CCN1CCN(c2ccccc2)CC1)c1ccc(N(C)C)cc1 (centres undefined)	-2.1	9	/	/	/	/
COc1cc(C(=O)NCCc2ccc3c(c2)OCCO3)ccc1OCC(=O)N1CCOCC1	-10.6	68*	18	0.9	0.9	1
O=C1CC(NNc2ccccc2)C(=O)N1c1ccc(N2CCCCC2)cc1 (centres undefined)	-4.3	10	21	1.1	1.8	2.7*
Cc1ccc(C(=O)C2=C(O)C(=O)N(Cc3ccccc3)C2c2cccnc2)o1 (centres undefined)	55.4*	36	18	0.9	1.1	1.2
O=C(N/N=C/c1ccncc1)c1ccccc1	-5.3	12	10	0.9	1.1	1
CS(=O)(=O)N1CCCC(C(=O)c2cccc(Cl)c2)C1 (centres undefined)	-7.9	9	22	0.9	0.9	0.9
CCOc1ccc(S(=O)(=O)Nc2ccc(O)c(Sc3ncn[nH]3)c2)cc1	-1.6	/	17	0.9	1	1
